From PubChem BioAssay
Only some compounds are listed: those with a hit (about 2.7% of all), similar ones and a draw of the others.
SIAE primary: human SIAE inhibition, primary screen; AID 1053197; Q9HAT2; inhibition, % at 9.66 µM; hit rate 0.69% among 370,000; SIAE FP-Rh probe binding, fluorescence polarization;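 active means inhibition above a cutoff: mean of compounds within the control limits plus 3 SD of those, cut at about 17% in these data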;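 further: 0% = plate median of compound wells and 100% = probe without SIAE protein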
HTRA1 inh: inhibitors of human serine peptidase HTRA1 | Q92743 | recombinant HTRA1, FP-rhodamine activity-based probe, fluorescence polarization | inhibition, % at 5.96 µM | hit rate 0.5% among 340,000 | AID 504803; in the data active means inhibition above about 36%;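 further: 0% = enzyme with DMSO and 100% = wells lacking enzyme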
mABHD4 FP: inhibitors of mouse ABHD4; Q8VD66; purified mABHD4, FP-Rh probe fluorescence polarization; hit rate 0.54% among 370,000; inhibition, % at 8.92 µM;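 active means inhibition exceeding the mean over every tested compound plus 3 SD, cut at about 30% in these data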;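 further: 0% = plate median of compound wells and 100% = S159A mutant with DMSO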
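Test system: mABHD4 protein | Buffer or medium: HEPES pH 7.0 buffer, 150 mM NaCl, 0.01% Pluronic F-127 | Probe or stimulus: FP-Rh fluorescent activity-based probe, added after compound pre-incubation | Timing: Pre-incubation 45 min, probe exposure 60 min, at 25 °C | Technique: Fluorescence polarization, excitation 525 nm, emission 598 nm, BODIPY TMR filters | Repeats: Single well per compound (singlicate)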
PRMT1 inh: PRMT1 (human) inhibition, primary screen; Q99873; recombinant PRMT1, activity-based probe fluorescence polarization; inhibition, % at 2.79 µM; hit rate 1.3% among 370,000;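 active means inhibition above about 21% made by adding two undisclosed values, limit read from the data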
Target sequence (Q99873 whole entry, looked up): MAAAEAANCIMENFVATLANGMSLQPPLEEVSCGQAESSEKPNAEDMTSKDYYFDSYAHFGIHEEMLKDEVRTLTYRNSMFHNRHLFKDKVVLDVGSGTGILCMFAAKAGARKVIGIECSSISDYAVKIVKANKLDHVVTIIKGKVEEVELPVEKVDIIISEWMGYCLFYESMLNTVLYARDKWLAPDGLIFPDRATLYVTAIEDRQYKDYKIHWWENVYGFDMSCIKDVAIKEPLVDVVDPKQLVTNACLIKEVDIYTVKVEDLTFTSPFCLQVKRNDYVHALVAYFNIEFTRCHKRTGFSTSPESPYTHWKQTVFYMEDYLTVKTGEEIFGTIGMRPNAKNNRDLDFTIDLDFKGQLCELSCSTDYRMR
TCR-CD3 inh: human TCR-CD3 binding inhibition | TAMRA-labeled TCR probe fluorescence, biochemical | inhibition, % at 9.4 µM | hit rate 0.37% among 360,000; in the data active means inhibition above about 19%;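 further: recombinant mutant TCR 2C K166C tagged with TAMRA read by polarization; 0% = receptor in buffer alone and 100% = receptor with positive control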
SIAE inh conf: confirmation of human SIAE inhibitors | hit rate 13% among 2,300 | SIAE FP-Rh activity-based probe, fluorescence polarization | inhibition, % at 9.66 µM | shares compounds with SIAE primary | AID 1117263;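 active means mean inhibition of the replicates above the hit cutoff set in the primary screen, cut at about 17% in these data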;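 further: 0% = SIAE with DMSO and probe and 100% = probe without SIAE; inhibitors lower polarization as more probe stays unbound to SIAE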
* marks the source's active call; other numbers are inactive results.

Screening Cc1sc(NC(=O)CS(=O)(=O)c2ccccc2)c(C(N)=O)c1C returned SIAE primary 17*, HTRA1 inh 4, mABHD4 FP 0, PRMT1 inh -2, TCR-CD3 inh 6 and SIAE inh conf 1.
For CN(c1ccc(NC(=O)Cc2cn(C)c3ccccc23)cc1)c1ccccn1 the results were SIAE primary 29*, mABHD4 FP 3, PRMT1 inh 10, TCR-CD3 inh -7 and SIAE inh conf 29*.
Screening CCc1ccc(O)c(N=Cc2ccccc2O)c1 returned SIAE primary 12, HTRA1 inh 22, mABHD4 FP 27, PRMT1 inh 0 and TCR-CD3 inh 4.
Screening CCC1CCC(N2CCN(c3ccc(F)cc3)CC2)CC1 (stereo not given) returned SIAE primary 17*, HTRA1 inh -17, mABHD4 FP 5, PRMT1 inh -6, TCR-CD3 inh -4 and SIAE inh conf 0.
For CCOC(=O)c1c(C)[nH]c(C)c1S(=O)(=O)N1CCN(c2ccc(F)cc2)CC1 the results were SIAE primary 19*, HTRA1 inh -4, mABHD4 FP 1, PRMT1 inh -1, TCR-CD3 inh -6 and SIAE inh conf 3.
Screening Nc1ccc(OCc2ccccc2)cc1[N+](=O)[O-] returned SIAE primary 9, HTRA1 inh 1, mABHD4 FP 6, PRMT1 inh -2 and TCR-CD3 inh 4.
For CCCNS(=O)(=O)c1cccc(C(=O)NNC(=O)c2cc(C)oc2C)c1 the results were SIAE primary 17*, HTRA1 inh 2, mABHD4 FP 2, PRMT1 inh 0, TCR-CD3 inh -6 and SIAE inh conf -6.
For Oc1ccccc1N=Nc1nc(-c2ccccc2)c(-c2ccccc2)[nH]1 the results were SIAE primary 17*, HTRA1 inh 14, mABHD4 FP 10, PRMT1 inh 2, TCR-CD3 inh 0 and SIAE inh conf -3.
Cc1cc(N2CC(C(=O)NCc3cccs3)CC2=O)ccc1C(C)C (stereo not given) was read as SIAE primary 18*, HTRA1 inh -2, mABHD4 FP 0, PRMT1 inh -2, TCR-CD3 inh 5 and SIAE inh conf 2.
`COc1cc2[nH]c3c(N4CCN(c5ccc(Cl)cc5)CC4)ncnc3c2cc1OC` gave SIAE primary 30*, HTRA1 inh 2, mABHD4 FP 11, PRMT1 inh -3, TCR-CD3 inh 5 and SIAE inh conf 25*.
CCc1cccc2c(SC(C)C(=O)NCC3CCCO3)nc(-c3ccccc3)nc12 (stereo not given) was read as SIAE primary -12, HTRA1 inh -6, mABHD4 FP -4, PRMT1 inh -1 and TCR-CD3 inh 5.
For C=CCNC(=O)CN(C(=O)Cc1cccc(OC(F)(F)F)c1)c1cccc(Br)c1 the results were SIAE primary -3, mABHD4 FP -1 and PRMT1 inh -5.
For Brc1ccc(N2O[C@H]3C=C[C@@H]2C3)nc1 the results were SIAE primary 11, mABHD4 FP 11, PRMT1 inh 15 and TCR-CD3 inh 9.
COc1cc(Cn2nnc3ccccc32)cc(Br)c1O was read as SIAE primary 23*, HTRA1 inh 4, mABHD4 FP 10, PRMT1 inh 1, TCR-CD3 inh 0 and SIAE inh conf 2.
Screening NNC(=O)c1cc2ccccc2cc1O returned SIAE primary 18*, HTRA1 inh 31, mABHD4 FP 21, PRMT1 inh 2, TCR-CD3 inh 5 and SIAE inh conf 6.
Screening COc1ccc(C(NC(C)=O)c2nccc3cc(OC)c(OC)cc23)cc1OC (stereo not given) returned SIAE primary 6, HTRA1 inh -8, mABHD4 FP -12, PRMT1 inh 4 and TCR-CD3 inh -7.
Screening Nc1ccc(NC(=O)c2ccc(C(=O)Nc3ccc(N)cc3)cc2)cc1 returned SIAE primary -4, HTRA1 inh -6, mABHD4 FP -15, PRMT1 inh 6 and TCR-CD3 inh -5.
